According to ChEMBL document CHEMBL4699573, “Design, Synthesis, and Pharmacological Evaluation of Analogues Derived from the PLEV Tetrapeptide as Protein-Protein Interaction Modulators of Voltage-Gated Sodium Channel 1.6” (J Med Chem, 2020):
Residues, ends and D or L forms follow the SMILES beside them. *: point of attachment. Adamantane1carbonyl = O=C(C12CC3CC(CC(C3)C1)C2)*; OtBu = CC(C)(C)O*

Tests used:
[1] = biological target: T1, Fibroblast growth factor 14/SCN8A (Homo sapiens) (UniProt Q9UQD0+Q92915); assay: (§1) Modulation of recombinant human Nav1.6 C-terminal tail (1763 to 1976 residues)-FGF14 (64 to 252 residues) protein-protein interaction expressed in HEK293 cells assessed as long-term inactivation at depolarization cycle 3 at 10 uM incubated for 30 mins by cell patch clamp electrophysiology assay (reference value: 0.99 +/- 0.04); assay type: cell-based; details: filed as modulator
T1 sequence (Q9UQD0 whole entry, looked up, one chain of several, the tested form may be a part): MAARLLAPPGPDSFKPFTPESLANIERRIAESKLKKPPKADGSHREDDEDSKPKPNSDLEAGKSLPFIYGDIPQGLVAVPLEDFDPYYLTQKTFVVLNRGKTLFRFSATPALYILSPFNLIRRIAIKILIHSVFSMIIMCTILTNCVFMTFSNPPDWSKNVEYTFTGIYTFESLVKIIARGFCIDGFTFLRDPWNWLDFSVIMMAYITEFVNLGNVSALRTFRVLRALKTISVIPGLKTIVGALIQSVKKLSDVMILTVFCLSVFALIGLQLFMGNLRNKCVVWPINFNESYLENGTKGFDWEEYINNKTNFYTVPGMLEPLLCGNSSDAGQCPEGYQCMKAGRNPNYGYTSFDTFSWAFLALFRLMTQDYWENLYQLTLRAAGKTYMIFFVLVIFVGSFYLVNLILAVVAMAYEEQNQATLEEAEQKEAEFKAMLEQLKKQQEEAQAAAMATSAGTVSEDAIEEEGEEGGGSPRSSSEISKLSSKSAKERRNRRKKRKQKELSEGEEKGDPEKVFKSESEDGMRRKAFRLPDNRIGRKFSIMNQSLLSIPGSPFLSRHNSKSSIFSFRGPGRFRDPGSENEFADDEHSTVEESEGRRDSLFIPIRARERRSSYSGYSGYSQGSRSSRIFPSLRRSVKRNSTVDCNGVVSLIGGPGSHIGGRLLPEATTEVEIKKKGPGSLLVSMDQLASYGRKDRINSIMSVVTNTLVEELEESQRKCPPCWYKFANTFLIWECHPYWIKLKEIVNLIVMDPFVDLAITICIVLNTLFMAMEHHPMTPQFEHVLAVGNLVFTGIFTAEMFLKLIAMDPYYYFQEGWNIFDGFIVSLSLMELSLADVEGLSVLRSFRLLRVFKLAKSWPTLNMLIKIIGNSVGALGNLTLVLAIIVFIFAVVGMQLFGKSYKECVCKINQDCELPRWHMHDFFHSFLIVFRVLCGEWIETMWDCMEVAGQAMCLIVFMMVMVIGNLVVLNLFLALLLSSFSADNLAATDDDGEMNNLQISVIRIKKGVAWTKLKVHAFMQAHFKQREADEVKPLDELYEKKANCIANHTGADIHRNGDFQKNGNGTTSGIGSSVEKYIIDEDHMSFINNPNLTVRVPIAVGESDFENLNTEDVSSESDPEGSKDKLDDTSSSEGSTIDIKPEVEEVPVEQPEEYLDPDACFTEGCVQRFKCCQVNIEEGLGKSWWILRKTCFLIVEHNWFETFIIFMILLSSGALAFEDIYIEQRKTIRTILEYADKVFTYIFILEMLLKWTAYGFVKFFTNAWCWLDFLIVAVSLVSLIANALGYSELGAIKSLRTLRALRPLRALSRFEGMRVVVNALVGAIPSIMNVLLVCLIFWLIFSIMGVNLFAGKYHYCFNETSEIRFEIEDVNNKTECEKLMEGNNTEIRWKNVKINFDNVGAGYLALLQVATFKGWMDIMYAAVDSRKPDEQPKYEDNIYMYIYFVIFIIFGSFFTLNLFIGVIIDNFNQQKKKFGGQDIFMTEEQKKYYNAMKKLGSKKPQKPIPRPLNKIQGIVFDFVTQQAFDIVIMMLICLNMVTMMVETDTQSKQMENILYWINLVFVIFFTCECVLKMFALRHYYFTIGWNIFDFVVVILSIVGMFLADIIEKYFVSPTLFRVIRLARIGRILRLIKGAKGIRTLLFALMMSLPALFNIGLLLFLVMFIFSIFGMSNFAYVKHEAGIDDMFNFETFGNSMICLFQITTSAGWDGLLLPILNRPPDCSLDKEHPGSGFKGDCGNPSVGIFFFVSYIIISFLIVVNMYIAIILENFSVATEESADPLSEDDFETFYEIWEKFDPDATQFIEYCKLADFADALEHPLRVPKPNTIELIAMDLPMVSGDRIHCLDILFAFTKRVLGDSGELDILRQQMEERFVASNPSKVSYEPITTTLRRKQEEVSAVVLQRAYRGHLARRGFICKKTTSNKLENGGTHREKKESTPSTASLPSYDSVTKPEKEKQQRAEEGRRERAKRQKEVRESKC
Method in brief: (§2)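 HEK-Nav1.6 cells transiently transfected with FGF14 using Lipofectamine 2000, then exposed at least 30 min to 10 μM compound or 0.1% DMSO in the pH 7.3 HEPES extracellular solution. Whole-cell patch clamp with Cs-methanesulfonate internal solution, 70–80% capacitance and series-resistance compensation. Test steps from −100 to +60 mV. Student's t-test used.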

[2] = biological target: T2, Sodium channel protein type 8 subunit alpha (Homo sapiens, UniProt Q9UQD0); assay: Binding affinity to human recombinant Nav1.6 C-terminal domain expressed in Escherichia coli BL21 assessed as assessed as induction of protein denaturation by measuring change in melting temperature at 10 uM by fluorescent dye based thermal shift assay; details: filed as modulator, dose 50.0 µM
T2 sequence (Q9UQD0 whole entry, looked up, the tested form may be a part): as the sequence (Q9UQD0 whole entry, looked up, one chain of several, the tested form may be a part) above

[3] = biological target: T1, Fibroblast growth factor 14/SCN8A (Homo sapiens); assay: as §1, with “cycle 2” for “cycle 3”, “value: 1” for “value: 0.99”, “+/- 0.02)” for “+/- 0.04)”; assay type: cell-based; details: filed as modulator; method in brief: as §2
HEK293 [4] = assay: Modulation of recombinant human FGF141b (1 to 252 residues)-recombinant human Nav1.6 C-terminal tail (1763 to 1976 residues) protein-protein interaction expressed in HEK293 cells measured at 2 mins interval for 20 mins by split-luciferase complementation assay relative to control; assay type: cell-based; details: filed as modulator, time min 2-20
Method in brief: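 Double-stable HEK293 line expressing CLuc-FGF14 and CD4-Nav1.6-C-tail-NLuc, kept on G418 and puromycin. Cells seeded for 24 h, then given compound for 1 h in serum-free, phenol red-free DMEM/F12 with a final 0.5% DMSO: 50 μM for screening, 0.25–100 μM over eight concentrations for dose-response; n = 4. D-luciferin added and read every 2 min for 20 min at 37 °C. Peak luminescence expressed as percent of per-plate DMSO mean (n = 32). IC50 from four-parameter nonlinear fit. At least 3 experiments.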

[5] = biological target: T2, Sodium channel protein type 8 subunit alpha; assay: Modulation of recombinant human Nav1.6 C-terminal tail (1763 to 1976 residues) expressed in HEK293 cells assessed as change in time constant of fast inactivation at 10 uM incubated for 30 mins by whole cell patch clamp electrophysiology assay (reference value: 1.22 +/- 0.07 ms); assay type: cell-based; details: filed as modulator
Method in brief: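 Stable HEK-Nav1.6 cells without FGF14, incubated at least 30 min in extracellular solution (mM: 140 NaCl, 3 KCl, 1 MgCl2, 1 CaCl2, 10 HEPES, 10 glucose, pH 7.3) with compound (10 or 30 μM) or 0.1% DMSO. Whole-cell recording with Cs-methanesulfonate/EGTA/NaCl/HEPES pipette solution, 70–80% compensation. Steps −100 to +60 mV; tau measured at −10 mV. Student's t-test.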

[6] = biological target: T3, Fibroblast growth factor 14 (Homo sapiens) (UniProt Q92915); assay: Binding affinity to human recombinant FGF14 expressed in Escherichia coli BL21 assessed as assessed as induction of protein denaturation by measuring change in melting temperature at 50 uM by fluorescent dye based thermal shift assay; details: filed as modulator
T3 sequence (whole entry): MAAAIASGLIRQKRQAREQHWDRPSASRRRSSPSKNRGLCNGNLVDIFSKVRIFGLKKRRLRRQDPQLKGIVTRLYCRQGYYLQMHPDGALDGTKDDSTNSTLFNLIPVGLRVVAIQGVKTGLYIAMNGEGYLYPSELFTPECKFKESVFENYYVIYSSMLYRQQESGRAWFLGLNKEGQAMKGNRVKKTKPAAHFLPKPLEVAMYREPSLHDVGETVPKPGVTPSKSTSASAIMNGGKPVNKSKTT

[7] = biological target: T3, Fibroblast growth factor 14 (Homo sapiens); assay: Binding affinity to human recombinant FGF14 expressed in Escherichia coli BL21 assessed as dissociation rate constant by SPR analysis; details: filed as modulator
Method in brief: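 Biacore T100 runs with FGF14 (17,896 RU) or Nav1.6 C-tail (6,800 RU) amine-coupled on CM5 at pH 5.5. Compounds at 0.195–200 μM in PBS, 0.005% Tween-20, 2% DMSO; 50 μL/min at 25 °C. 120 s association, 150 s dissociation, DMSO calibration, blank subtraction. Rates from a Langmuir 1:1 fit; KD averages the kinetic and steady-state values. At least duplicate experiments.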

HEK293 [8] = assay: Cytotoxicity against HEK293 cells assessed as reduction in cell viability measured after 18 hrs by celltiter-blue assay; details: human, hek293, 18 h
[9] = biological target: T2, Sodium channel protein type 8 subunit alpha; assay: Modulation of recombinant human Nav1.6 C-terminal tail (1763 to 1976 residues) expressed in HEK293 cells assessed as long-term inactivation at depolarization cycle 3 at 10 uM incubated for 30 mins by whole cell patch clamp electrophysiology assay (reference value: 0.76 +/- 0.05); assay type: cell-based; details: filed as modulator
[10] = biological target: T1, Fibroblast growth factor 14/SCN8A (Homo sapiens); assay: Modulation of recombinant human Nav1.6 C-terminal tail (1763 to 1976 residues)-FGF14 (64 to 252 residues) protein-protein interaction expressed in HEK293 cells assessed as change in time constant of inactivation at 10 uM incubated for 30 mins by cell patch clamp electrophysiology assay (reference value: 1.58 +/- 0.18 ms); assay type: cell-based; details: filed as modulator; method in brief: as §2
[11] = biological target: T2, Sodium channel protein type 8 subunit alpha; assay: Modulation of recombinant human Nav1.6 C-terminal tail (1763 to 1976 residues) expressed in HEK293 cells assessed as long-term inactivation at depolarization cycle 2 at 10 uM incubated for 30 mins by whole cell patch clamp electrophysiology assay (reference value: 0.84 +/- 0.03); assay type: cell-based; details: filed as modulator
[12] = biological target: T2, Sodium channel protein type 8 subunit alpha; assay: Modulation of recombinant human Nav1.6 C-terminal tail (1763 to 1976 residues) expressed in HEK293 cells assessed as long-term inactivation at depolarization cycle 4 at 10 uM incubated for 30 mins by whole cell patch clamp electrophysiology assay (reference value: 0.75 +/- 0.05); assay type: cell-based; details: filed as modulator

`COC(=O)[C@@H](NC(=O)[C@H](CCC(=O)OC(C)(C)C)NC(=O)[C@H](CC(C)C)NC(=O)[C@@H]1CCCN1C(=O)C12CC3CC(CC(C3)C1)C2)C(C)C` (Adamantane1carbonyl-PLE(OtBu)V-OMe) was tested, and the Activity [1] was 0.81, the ΔTm [2] was -4.64 °C and the Activity [3] was 0.86. For the same molecule, the Efficacy (HEK293 [4]) was 96.1%, the K [5] was 1.45 ms and the ΔTm [6] was -2.27 °C. For the same molecule, the K [7] was 9.33 10^-3/s, the Activity (HEK293 [8]) was “Non-Toxic” and the Activity [9] was 0.76. The K [10] was 1 ms, the Activity [11] was 0.87 and the Activity [12] was 0.7.
